Results on nine compounds are retold here after ChEMBL document CHEMBL1123062, “Relationship between structure and antineoplastic activity of (arylsulfonyl)hydrazones of 4-pyridinecarboxaldehyde” (1985).

In the first assay the test system is P388. The assay is described as follows: Maximum effective daily dose required to inhibit the tumors of P388 leukemia. Format: functional, Mus musculus. An outline of the steps:
(§1)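 Ascitic Sarcoma 180 or P388 leukemia carried in CDF-1 mice; recipients transplanted from donors bearing 7-day tumors. Compound given once daily for six consecutive days from 24 h after implantation, over 50–200 mg/kg per day; hydrochloride salt solutions adjusted to pH 6.5–7.0. Mice weighed; % body-weight change onset to end of therapy taken as host toxicity; maximum effective daily dose reported from survival prolongation.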
As to `Cc1ccc(S(=O)(=O)N/N=C/c2ccc([N+](=O)[O-])cc2)cc1.Cl`, the Dose was 200 mg/kg.

The compound `Cc1cc(C)c(S(=O)(=O)N/N=C/c2ccncc2)c(C)c1.Cl` had a Dose of 100 mg/kg.

With `COc1ccc(S(=O)(=O)N/N=C/c2ccc([N+](=O)[O-])cc2)cc1.Cl`, the Dose was found to be 200 mg/kg.

Regarding `COc1ccc(S(=O)(=O)N/N=C/c2ccncc2)cc1.Cl`, the Dose was determined as 150 mg/kg.

As for `Cl.O=S(=O)(N/N=C/c1ccncc1)c1ccccc1`, the Dose turned out to be 150 mg/kg.

`O=[N+]([O-])c1ccc(/C=N/NS(=O)(=O)c2ccc(Cl)cc2)cc1` registered a Dose of 200 mg/kg.

Another assay is filed under the species Mus musculus. The experiment in a line: Ratio of average survival time of treated to control mice bearing P388 leukemia. Format: functional. The gist of the method: (§2)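 In CDF-1 mice bearing ascitic P388 leukemia or Sarcoma 180 from 7-day donors, dosing ran once daily for six days from 24 h post-implant (range 50–200 mg/kg/day; HCl salts adjusted to pH 6.5–7.0). % T/C was the average survival time of treated over control animals × 100, reported at the maximum effective daily dose.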
For `Cc1ccc(S(=O)(=O)N/N=C/c2ccc([N+](=O)[O-])cc2)cc1.Cl`, the T/C stood at 107%.

Regarding `Cc1cc(C)c(S(=O)(=O)N/N=C/c2ccncc2)c(C)c1.Cl`, the T/C amounted to 129%.

Regarding `COc1ccc(S(=O)(=O)N/N=C/c2ccc([N+](=O)[O-])cc2)cc1.Cl`, the T/C is listed as 99%.

For `COc1ccc(S(=O)(=O)N/N=C/c2ccncc2)cc1.Cl`, the T/C amounted to 123%.

In the case of `Cl.O=S(=O)(N/N=C/c1ccncc1)c1ccccc1`, the T/C was 123%.

With `O=[N+]([O-])c1ccc(/C=N/NS(=O)(=O)c2ccc(Cl)cc2)cc1`, the T/C was determined as 107%.

System in another assay: not listed separately
The experiment in a line: Compound was evaluated for antitumor activity in mice bearing sarcoma 180 ascites cells from average survival time. Format: functional, Mus musculus. The gist of the method:
(§3)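 Ascites forms of Sarcoma 180 or P388 leukemia carried in CDF-1 mice. Recipients were implanted from donors with 7-day tumor growth. Compound given once daily for six consecutive days starting 24 h after implantation, with a tested range of 50–200 mg/kg per day. Hydrochloride salt solutions were adjusted to pH 6.5–7.0. Survival time was averaged, days ± SE. Body weight was tracked as a toxicity indicator.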
For the compound `Cc1ccc(S(=O)(=O)N/N=C/c2ccncc2)cc1`, the Time turned out to be 32.4 days.

`Cc1ccc(S(=O)(=O)N/N=C/c2ccc([N+](=O)[O-])cc2)cc1.Cl` had a Time of 29.6 days.

In turn, `CN(/N=C/c1ccncc1)S(=O)(=O)c1ccc(Cl)cc1.Cl` had a Time of 16 days.

With `C/C(=N\NS(=O)(=O)c1c(C)cc(C)cc1C)c1ccncc1`, the Time came to 20.6 days.

The species named for another assay is Mus musculus. The experiment in a line: Ratio of average survival time of treated to control mice bearing sarcoma 180 ascites cells. Format: functional. An outline of the steps:
as §2
For `Cc1ccc(S(=O)(=O)N/N=C/c2ccncc2)cc1`, the T/C is 222%.

For `Cc1ccc(S(=O)(=O)N/N=C/c2ccc([N+](=O)[O-])cc2)cc1.Cl`, the T/C was determined as 197%.

Take `Cc1cc(C)c(S(=O)(=O)N/N=C/c2ccncc2)c(C)c1.Cl`: the T/C is recorded as 239%.

On to `COc1ccc(S(=O)(=O)N/N=C/c2ccc([N+](=O)[O-])cc2)cc1.Cl`, for which the T/C came to 159%.

Turning to `COc1ccc(S(=O)(=O)N/N=C/c2ccncc2)cc1.Cl`, the T/C worked out at 218%.

Turning to `CN(/N=C/c1ccncc1)S(=O)(=O)c1ccc(Cl)cc1.Cl`, the T/C is given as 110%.

With `Cl.O=S(=O)(N/N=C/c1ccncc1)c1ccccc1`, the T/C came out at 225%.

For `C/C(=N\NS(=O)(=O)c1c(C)cc(C)cc1C)c1ccncc1`, the T/C is recorded as 123%.

`O=[N+]([O-])c1ccc(/C=N/NS(=O)(=O)c2ccc(Cl)cc2)cc1`: the T/C is 189%.

System in a further assay: not listed separately
The assay is described as follows: Compound was evaluated for average change in body weight from onset to the termination of drug therapy in mice bearing sarcoma 180 ascites cells. The class given is functional, Mus musculus. The gist of the method:
as §1
Consider `C/C(=N\NS(=O)(=O)c1c(C)cc(C)cc1C)c1ccncc1`, for which the Change of weight was found to be 3.2%.

System in the next assay: not listed separately
The assay is described as follows: Compound was evaluated for antitumor activity in mice (control group) bearing sarcoma 180 ascites cells from average survival time. Format: functional, Mus musculus. An outline of the steps: as §3
As to `Cc1ccc(S(=O)(=O)N/N=C/c2ccncc2)cc1`, the Time turned out to be 14.6 days.

Compound `Cc1ccc(S(=O)(=O)N/N=C/c2ccc([N+](=O)[O-])cc2)cc1.Cl` registered a Time of 15 days.

Take `CN(/N=C/c1ccncc1)S(=O)(=O)c1ccc(Cl)cc1.Cl`: the Time stood at 14.6 days.

The compound `C/C(=N\NS(=O)(=O)c1c(C)cc(C)cc1C)c1ccncc1` had a Time of 16.8 days.

Another assay deals with P388. The assay is described as follows: Compound was evaluated for antitumor activity in mice (control group) bearing P388 leukemic cells from average survival time. The class given is functional, Mus musculus. The gist of the method:
as §3
`Cc1ccc(S(=O)(=O)N/N=C/c2ccc([N+](=O)[O-])cc2)cc1.Cl`: the Time came out at 14.2 days.

`Cl.O=S(=O)(N/N=C/c1ccncc1)c1ccccc1` registered a Time of 14.6 days.

The subject of the next assay is P388. The assay is described as follows: Compound was evaluated for antitumor activity in mice bearing P388 leukemic cells and average survival time. The class given is functional, Mus musculus. An outline of the steps:
as §3
Take `Cc1cc(C)c(S(=O)(=O)N/N=C/c2ccncc2)c(C)c1.Cl`: the Time came to 18.8 days.

As for `COc1ccc(S(=O)(=O)N/N=C/c2ccc([N+](=O)[O-])cc2)cc1.Cl`, the Time was 14.6 days.

As for `COc1ccc(S(=O)(=O)N/N=C/c2ccncc2)cc1.Cl`, the Time amounted to 18 days.

`O=[N+]([O-])c1ccc(/C=N/NS(=O)(=O)c2ccc(Cl)cc2)cc1` yielded a Time of 15.2 days.

For another assay, the system named is P388. The experiment in a line: Compound was evaluated for antitumor activity in mice bearing P388 leukemic cells from average survival time. Format: functional, Mus musculus. The gist of the method:
as §3
The compound `Cc1ccc(S(=O)(=O)N/N=C/c2ccc([N+](=O)[O-])cc2)cc1.Cl` yielded a Time of 15.2 days.

`Cl.O=S(=O)(N/N=C/c1ccncc1)c1ccccc1` came in with a Time of 18 days.

System in a further assay: not listed separately
The assay is described as follows: Compound was evaluated for antitumor activity in mice bearing sarcoma 180 ascites cells and average survival time. The class given is functional, Mus musculus. An outline of the steps:
as §3
Turning to `Cc1cc(C)c(S(=O)(=O)N/N=C/c2ccncc2)c(C)c1.Cl`, the Time turned out to be 34 days.

`COc1ccc(S(=O)(=O)N/N=C/c2ccc([N+](=O)[O-])cc2)cc1.Cl` yielded a Time of 23.8 days.

In the case of `COc1ccc(S(=O)(=O)N/N=C/c2ccncc2)cc1.Cl`, the Time came out at 31 days.

In turn, `Cl.O=S(=O)(N/N=C/c1ccncc1)c1ccccc1` displayed a Time of 32 days.

For `O=[N+]([O-])c1ccc(/C=N/NS(=O)(=O)c2ccc(Cl)cc2)cc1`, the Time was determined as 28.4 days.

The next assay has as its system P388. The assay is described as follows: Compound was evaluated for antitumor activity in mice (control group) bearing P388 leukemic cells and average survival time. Format: functional, Mus musculus. The gist of the method:
as §3
For `Cc1cc(C)c(S(=O)(=O)N/N=C/c2ccncc2)c(C)c1.Cl`, the Time amounted to 14.6 days.

Compound `COc1ccc(S(=O)(=O)N/N=C/c2ccc([N+](=O)[O-])cc2)cc1.Cl` yielded a Time of 14.8 days.

The compound `COc1ccc(S(=O)(=O)N/N=C/c2ccncc2)cc1.Cl` had a Time of 14.6 days.

Turning to `O=[N+]([O-])c1ccc(/C=N/NS(=O)(=O)c2ccc(Cl)cc2)cc1`, the Time was determined as 14.2 days.

Another assay is filed under the species Mus musculus. The assay is described as follows: Average change in body weight from onset to the termination of drug therapy in mice bearing sarcoma 180 ascites cells. The class given is functional. An outline of the steps: as §1
Take `Cc1ccc(S(=O)(=O)N/N=C/c2ccncc2)cc1`: the Weight change is -16.7%.

As for `Cc1ccc(S(=O)(=O)N/N=C/c2ccc([N+](=O)[O-])cc2)cc1.Cl`, the Weight change is recorded as -17.4%.

Take `Cc1cc(C)c(S(=O)(=O)N/N=C/c2ccncc2)c(C)c1.Cl`: the Weight change was -8.4%.

With `COc1ccc(S(=O)(=O)N/N=C/c2ccc([N+](=O)[O-])cc2)cc1.Cl`, the Weight change is -19%.

With `COc1ccc(S(=O)(=O)N/N=C/c2ccncc2)cc1.Cl`, the Weight change is on record as -10.7%.

Take `CN(/N=C/c1ccncc1)S(=O)(=O)c1ccc(Cl)cc1.Cl`: the Weight change is reported as -4.2%.

Regarding `Cl.O=S(=O)(N/N=C/c1ccncc1)c1ccccc1`, the Weight change is listed as -8.6%.

`O=[N+]([O-])c1ccc(/C=N/NS(=O)(=O)c2ccc(Cl)cc2)cc1`: the Weight change was -16%.

System in another assay: not listed separately
The assay is described as follows: Compound was evaluated for antitumor activity in mice (control group) bearing sarcoma 180 ascites cells and average survival time. The class given is functional, Mus musculus. An outline of the steps: as §3
In the case of `Cc1cc(C)c(S(=O)(=O)N/N=C/c2ccncc2)c(C)c1.Cl`, the Time was 14.2 days.

`COc1ccc(S(=O)(=O)N/N=C/c2ccc([N+](=O)[O-])cc2)cc1.Cl` showed a Time of 15 days.

Take `COc1ccc(S(=O)(=O)N/N=C/c2ccncc2)cc1.Cl`: the Time was determined as 14.2 days.

`Cl.O=S(=O)(N/N=C/c1ccncc1)c1ccccc1`: the Time is 14.2 days.

In turn, `O=[N+]([O-])c1ccc(/C=N/NS(=O)(=O)c2ccc(Cl)cc2)cc1` displayed a Time of 15 days.

System in a further assay: not listed separately
The assay is described as follows: Maximum effective daily dose required to inhibit the tumors of sarcoma 180 ascites cells. The class given is functional, Mus musculus. The gist of the method:
as §1
On to `Cc1ccc(S(=O)(=O)N/N=C/c2ccncc2)cc1`, for which the Dose turned out to be 100 mg/kg.

Regarding `Cc1ccc(S(=O)(=O)N/N=C/c2ccc([N+](=O)[O-])cc2)cc1.Cl`, the Dose was found to be 100 mg/kg.

With `Cc1cc(C)c(S(=O)(=O)N/N=C/c2ccncc2)c(C)c1.Cl`, the Dose was 50 mg/kg.

`COc1ccc(S(=O)(=O)N/N=C/c2ccc([N+](=O)[O-])cc2)cc1.Cl`: the Dose was 100 mg/kg.

`COc1ccc(S(=O)(=O)N/N=C/c2ccncc2)cc1.Cl` gave a Dose of 100 mg/kg.

Regarding `CN(/N=C/c1ccncc1)S(=O)(=O)c1ccc(Cl)cc1.Cl`, the Dose was found to be 100 mg/kg.

Take `Cl.O=S(=O)(N/N=C/c1ccncc1)c1ccccc1`: the Dose was determined as 100 mg/kg.

Turning to `C/C(=N\NS(=O)(=O)c1c(C)cc(C)cc1C)c1ccncc1`, the Dose worked out at 100 mg/kg.

The compound `O=[N+]([O-])c1ccc(/C=N/NS(=O)(=O)c2ccc(Cl)cc2)cc1` displayed a Dose of 100 mg/kg.

For a further assay, the system named is P388. The experiment in a line: Compound was evaluated for average change in body weight from onset to the termination of drug therapy in mice bearing P388 leukemic cells. Format: functional, Mus musculus. An outline of the steps: as §1
With `Cc1ccc(S(=O)(=O)N/N=C/c2ccc([N+](=O)[O-])cc2)cc1.Cl`, the Weight change is listed as -3%.

On to `Cc1cc(C)c(S(=O)(=O)N/N=C/c2ccncc2)c(C)c1.Cl`, for which the Weight change is listed as -2.2%.

On to `COc1ccc(S(=O)(=O)N/N=C/c2ccc([N+](=O)[O-])cc2)cc1.Cl`, for which the Weight change is reported as -5.7%.

Consider `COc1ccc(S(=O)(=O)N/N=C/c2ccncc2)cc1.Cl`, for which the Weight change was found to be 0.7%.

Turning to `Cl.O=S(=O)(N/N=C/c1ccncc1)c1ccccc1`, the Weight change is recorded as -3.1%.

For the compound `O=[N+]([O-])c1ccc(/C=N/NS(=O)(=O)c2ccc(Cl)cc2)cc1`, the Weight change is on record as -2.4%.

By T/C is commonly meant the result in the treated group divided by that in the control group, in per cent.
